According to ChEMBL document CHEMBL4689842, “EUbOPEN Chemogenomics Library wave 1” (2021):

Tests used:
[1] = system: U2OS; assay: Multiplex assay against U2OS; type: toxicity, cell-based; settings: human
In short: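 Tubulin, mitochondrial-mass and membrane-permeability phenotypes are per cents of healthy-nucleus cells. Cells were gated by CellPathfinder machine learning into Hoechst high-intensity objects or normal cells, normal cells into healthy, pyknosed or fragmented nuclei, and pyknosed cells into mitotic or apoptotic. Before that, live cells stained at seeding with Hoechst33342, BioTracker Green Microtubule Cytoskeleton Dye, MitoTracker Red and Annexin V Alexa Fluor 680 were imaged on a CQ1 microscope at 37°C and 5% CO2 after compound addition.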

[2] = system: U2OS; assay: Incucyte cell viability with U2OS; type: toxicity, cell-based; settings: human, 10 µM, compound concentration 10 uM; also: filed as whole numbers so only -1 and 0 and 1 occur
[3] = 12 h, 1 µM, compound concentration 1 uM, replicate 1
[4] = 12 h, 1 µM, compound concentration 1 uM, replicate 2
[5] = 12 h, 10 µM, compound concentration 10 uM, replicate 1
[6] = 12 h, 10 µM, compound concentration 10 uM, replicate 2
[7] = 24 h, 1 µM, compound concentration 1 uM, replicate 1
[8] = 24 h, 1 µM, compound concentration 1 uM, replicate 2
[9] = 24 h, 10 µM, compound concentration 10 uM, replicate 1
[10] = 24 h, 10 µM, compound concentration 10 uM, replicate 2

Question: Which results are given for COc1cc2c(Nc3ccc(NC(=O)c4ccccc4)cc3)ncnc2cc1OCCCN1CCOCC1?
Answer: Population Apoptotic (%) [1, 3]: 18%; Population Fragmented Nuclei (%) [1, 3]: 8%; Population Healthy Nuclei (%) [1, 3]: 77%; Population Hoechst High Intensity Objects (%) [1, 3]: 1%; Population Membrane Permeable-Phenotype (%) [1, 3]: 63%; Population Mitochondria Different-Phenotype (%) [1, 3]: 24%; Population Mitotic Cells (%) [1, 3]: 81%; Population Normal (%) [1, 3]: 98%; Population Pyknosed Nuclei (%) [1, 3]: 13%; Population Tubulin-Different-Phenotype (%) [1, 3]: 99%; Total Cell Count [1, 3]: 121; Population Apoptotic (%) [1, 4]: 0%; Population Fragmented Nuclei (%) [1, 4]: 20%; Population Healthy Nuclei (%) [1, 4]: 74%; Population Hoechst High Intensity Objects (%) [1, 4]: 12%; Population Membrane Permeable-Phenotype (%) [1, 4]: 67%; Population Mitochondria Different-Phenotype (%) [1, 4]: 14%; Population Mitotic Cells (%) [1, 4]: 100%; Population Normal (%) [1, 4]: 87%; Population Pyknosed Nuclei (%) [1, 4]: 5%; Population Tubulin-Different-Phenotype (%) [1, 4]: 92%; Total Cell Count [1, 4]: 97; Population Apoptotic (%) [1, 5]: 44%; Population Fragmented Nuclei (%) [1, 5]: 5%; Population Healthy Nuclei (%) [1, 5]: 86%; Population Hoechst High Intensity Objects (%) [1, 5]: 3%; Population Membrane Permeable-Phenotype (%) [1, 5]: 10%; Population Mitochondria Different-Phenotype (%) [1, 5]: 24%; Population Mitotic Cells (%) [1, 5]: 55%; Population Normal (%) [1, 5]: 96%; Population Pyknosed Nuclei (%) [1, 5]: 7%; Total Cell Count [1, 5]: 215; Population Apoptotic (%) [1, 6]: 0%; Population Fragmented Nuclei (%) [1, 6]: 10%; Population Healthy Nuclei (%) [1, 6]: 87%; Population Hoechst High Intensity Objects (%) [1, 6]: 11%; Population Membrane Permeable-Phenotype (%) [1, 6]: 13%; Population Mitochondria Different-Phenotype (%) [1, 6]: 38%; Population Mitotic Cells (%) [1, 6]: 100%; Population Normal (%) [1, 6]: 88%; Population Pyknosed Nuclei (%) [1, 6]: 2%; Population Tubulin-Different-Phenotype (%) [1, 6]: 14%; Total Cell Count [1, 6]: 115; Population Apoptotic (%) [1, 7]: 19%; Population Fragmented Nuclei (%) [1, 7]: 16%; Population Healthy Nuclei (%) [1, 7]: 63%; Population Hoechst High Intensity Objects (%) [1, 7]: 2%; Population Membrane Permeable-Phenotype (%) [1, 7]: 48%; Population Mitochondria Different-Phenotype (%) [1, 7]: 39%; Population Mitotic Cells (%) [1, 7]: 80%; Population Normal (%) [1, 7]: 97%; Population Pyknosed Nuclei (%) [1, 7]: 19%; Population Tubulin-Different-Phenotype (%) [1, 7]: 98%; Total Cell Count [1, 7]: 129; Population Apoptotic (%) [1, 8]: 26%; Population Fragmented Nuclei (%) [1, 8]: 24%; Population Healthy Nuclei (%) [1, 8]: 61%; Population Hoechst High Intensity Objects (%) [1, 8]: 7%; Population Membrane Permeable-Phenotype (%) [1, 8]: 44%; Population Mitochondria Different-Phenotype (%) [1, 8]: 43%; Population Mitotic Cells (%) [1, 8]: 73%; Population Normal (%) [1, 8]: 92%; Population Pyknosed Nuclei (%) [1, 8]: 14%; Population Tubulin-Different-Phenotype (%) [1, 8]: 95%; Total Cell Count [1, 8]: 108; Population Apoptotic (%) [1, 9]: 18%; Population Fragmented Nuclei (%) [1, 9]: 7%; Population Healthy Nuclei (%) [1, 9]: 83%; Population Hoechst High Intensity Objects (%) [1, 9]: 8%; Population Membrane Permeable-Phenotype (%) [1, 9]: 13%; Population Mitochondria Different-Phenotype (%) [1, 9]: 37%; Population Mitotic Cells (%) [1, 9]: 81%; Population Normal (%) [1, 9]: 91%; Population Pyknosed Nuclei (%) [1, 9]: 9%; Population Tubulin-Different-Phenotype (%) [1, 9]: 18%; Total Cell Count [1, 9]: 237; Population Apoptotic (%) [1, 10]: 25%; Population Fragmented Nuclei (%) [1, 10]: 14%; Population Healthy Nuclei (%) [1, 10]: 77%; Population Hoechst High Intensity Objects (%) [1, 10]: 10%; Population Membrane Permeable-Phenotype (%) [1, 10]: 14%; Population Mitochondria Different-Phenotype (%) [1, 10]: 25%; Population Mitotic Cells (%) [1, 10]: 75%; Population Normal (%) [1, 10]: 89%; Population Pyknosed Nuclei (%) [1, 10]: 8%; Population Tubulin-Different-Phenotype (%) [1, 10]: 22%; Total Cell Count [1, 10]: 115; Growth Rate ([2]; 0 h, replicate number 1, timepoint 0 hours): 1; Growth Rate ([2]; 6 h, replicate number 1, timepoint 6 hours): 1; Growth Rate ([2]; 12 h, replicate number 1, timepoint 12 hours): 0; Growth Rate ([2]; 18 h, replicate number 1, timepoint 18 hours): 0; Growth Rate ([2]; 18 h, replicate number 2, timepoint 18 hours): 1; Growth Rate ([2]; 24 h, replicate number 1, timepoint 24 hours): 0; Growth Rate ([2]; 24 h, replicate number 2, timepoint 24 hours): 1
